Measured values reported in ChEMBL document CHEMBL1255509, “Structure-activity relationship of boronic acid derivatives of tyropeptin: proteasome inhibitors” (Bioorg Med Chem Lett, 2010).

What was measured:
[1] = Inhibition of caspase like activity of partially purified human proteasome; assay type: subcellular
Method in brief: (§1)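 Purified 20S proteasome isolated from human erythrocytes served as the enzyme source. Inhibition is reported as IC50.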

[2] = Inhibition of chymotrypsin like activity of partially purified human proteasome; assay type: subcellular; method in brief: as §1
[3] = Inhibition of trypsin like activity of partially purified human proteasome; assay type: subcellular; method in brief: as §1
[4] = Cytotoxicity against human RPMI8226 cells; assay type: cell-based; settings: RPMI-8226

| SMILES | IC50 [1] [nM] | IC50 [2] [nM] | IC50 [3] [nM] | IC50 [4] [nM] |
| --- | --- | --- | --- | --- |
| COc1ccc(C[C@H](NC(=O)[C@@H](NC(=O)[C@H](Cc2ccc(OC)cc2)NC(=O)c2cc(Cl)ccn2)C(C)C)B(O)O)cc1 | 21000 | 88 | 15000 | 39 |
| COc1ccc(C[C@H](NC(=O)[C@@H](NC(=O)[C@H](Cc2ccc(OC)cc2)NC(=O)Cc2ccc3ccccc3c2)C(C)C)B(O)O)cc1 | 29000 | 22 | 12000 | 170 |
| COc1ccc(C[C@H](NC(=O)[C@@H](NC(=O)[C@H](Cc2ccc(OC)cc2)NC(=O)Cc2cccc(Oc3ccccc3)c2)C(C)C)B(O)O)cc1 | 29000 | 4.1 | 1100 | 190 |
| COc1ccc(C[C@H](NC(=O)[C@@H](NC(=O)[C@H](Cc2ccc(OC)cc2)NC(=O)c2nccc3ccccc23)C(C)C)B(O)O)cc1 | 19000 | 41 | 10000 | 34 |
| COc1ccc(C[C@H](NC(=O)[C@@H](NC(=O)[C@H](Cc2ccc(OC)cc2)NC(=O)c2cc3ccccc3cn2)C(C)C)B(O)O)cc1 | 11000 | 59 | 9000 | 93 |
| COc1ccc(C[C@H](NC(=O)[C@@H](NC(=O)[C@H](Cc2ccc(OC)cc2)NC(=O)c2ccc3cnccc3c2)C(C)C)B(O)O)cc1 | > 40000 | 380 | > 40000 | 260 |
| COc1ccc(C[C@H](NC(=O)[C@@H](NC(=O)[C@H](Cc2ccc(OC)cc2)NC(=O)Cc2ccc3ccccc3n2)C(C)C)B(O)O)cc1 | 16000 | 100 | 5400 | 73 |
| COc1ccc(C[C@H](NC(=O)[C@@H](NC(=O)[C@H](Cc2ccc(OC)cc2)NC(=O)c2cnc3ccccc3c2)C(C)C)B(O)O)cc1 | 32000 | 56 | 10000 | 54 |
| COc1ccc(C[C@H](NC(=O)[C@@H](NC(=O)[C@H](Cc2ccc(OC)cc2)NC(=O)c2ccnc3ccccc23)C(C)C)B(O)O)cc1 | 24000 | 49 | 8600 | 49 |
| COc1ccc(C[C@H](NC(=O)[C@@H](NC(=O)[C@H](Cc2ccc(OC)cc2)NC(=O)c2cccc3cccnc23)C(C)C)B(O)O)cc1 | 16000 | 93 | 18000 | 56 |
| COc1ccc(C[C@H](NC(=O)[C@@H](NC(=O)[C@H](Cc2ccc(OC)cc2)NC(=O)c2cnccn2)C(C)C)B(O)O)cc1 | 33000 | 240 | 19000 | 17 |
| COc1ccc(C[C@H](NC(=O)[C@@H](NC(=O)[C@H](Cc2ccc(OC)cc2)NC(=O)c2ccccn2)C(C)C)B(O)O)cc1 | 23000 | 230 | 40000 | 13 |
| COc1ccc(C[C@H](NC(=O)[C@@H](NC(=O)[C@H](Cc2ccc(OC)cc2)NC(=O)c2cccnc2)C(C)C)B(O)O)cc1 | > 40000 | 500 | > 40000 | 870 |
| COc1ccc(C[C@H](NC(=O)[C@@H](NC(=O)[C@H](Cc2ccc(OC)cc2)NC(=O)c2ccncc2)C(C)C)B(O)O)cc1 | > 40000 | 2300 | > 40000 | 870 |
| COc1ccc(C[C@H](NC(=O)[C@@H](NC(=O)[C@H](Cc2ccc(OC)cc2)NC(=O)c2ncccc2C)C(C)C)B(O)O)cc1 | > 40000 | 85 | 20000 | 14 |
| COc1ccc(C[C@H](NC(=O)[C@@H](NC(=O)[C@H](Cc2ccc(OC)cc2)NC(=O)c2cc(C)ccn2)C(C)C)B(O)O)cc1 | 30000 | 140 | 20000 | 14 |
| COc1ccc(C[C@H](NC(=O)[C@@H](NC(=O)[C@H](Cc2ccc(OC)cc2)NC(=O)c2ccc(C)cn2)C(C)C)B(O)O)cc1 | 30000 | 120 | 14000 | 14 |
| COc1ccc(C[C@H](NC(=O)[C@@H](NC(=O)[C@H](Cc2ccc(OC)cc2)NC(=O)c2cccc(C)n2)C(C)C)B(O)O)cc1 | 30000 | 88 | 17000 | 14 |
| COc1ccc(C[C@H](NC(=O)[C@@H](NC(=O)[C@H](Cc2ccc(OC)cc2)NC(=O)c2ncccc2F)C(C)C)B(O)O)cc1 | 25000 | 140 | 24000 | 4.9 |
| COc1ccc(C[C@H](NC(=O)[C@@H](NC(=O)[C@H](Cc2ccc(OC)cc2)NC(=O)c2ccc(F)cn2)C(C)C)B(O)O)cc1 | 30000 | 81 | 14000 | 19 |
| COc1ccc(C[C@H](NC(=O)[C@@H](NC(=O)[C@H](Cc2ccc(OC)cc2)NC(=O)c2cccc(F)n2)C(C)C)B(O)O)cc1 | 27000 | 110 | 20000 | 15 |
| COc1ccc(C[C@H](NC(=O)[C@@H](NC(=O)[C@H](Cc2ccc(OC)cc2)NC(=O)c2ncccc2Cl)C(C)C)B(O)O)cc1 | 20000 | 83 | 20000 | 9.7 |

| SMILES | IC50 [1] [nM] | IC50 [2] [nM] | IC50 [3] [nM] | IC50 [4] [nM] |
| --- | --- | --- | --- | --- |
| COc1ccc(C[C@H](NC(=O)[C@@H](NC(=O)[C@H](Cc2ccc(OC)cc2)NC(=O)c2ccc(Cl)cn2)C(C)C)B(O)O)cc1 | 16000 | 83 | 15000 | 39 |
| COc1ccc(C[C@H](NC(=O)[C@@H](NC(=O)[C@H](Cc2ccc(OC)cc2)NC(=O)c2cccc(Cl)n2)C(C)C)B(O)O)cc1 | 23000 | 100 | 10000 | 29 |
| COc1ccc(C[C@H](NC(=O)[C@@H](NC(=O)[C@H](Cc2ccc(OC)cc2)NC(=O)c2nc(Cl)ccc2Cl)C(C)C)B(O)O)cc1 | 26000 | 53 | 13000 | 14 |
| COc1ccc(C[C@H](NC(=O)[C@@H](NC(=O)[C@H](Cc2ccc(OC)cc2)NC(=O)c2ncccc2Br)C(C)C)B(O)O)cc1 | 20000 | 61 | 17000 | 13 |
| COc1ccc(C[C@H](NC(=O)[C@@H](NC(=O)[C@H](Cc2ccc(OC)cc2)NC(=O)c2cc(Br)ccn2)C(C)C)B(O)O)cc1 | 17000 | 95 | 14000 | 47 |
| COc1ccc(C[C@H](NC(=O)[C@@H](NC(=O)[C@H](Cc2ccc(OC)cc2)NC(=O)c2ccc(Br)cn2)C(C)C)B(O)O)cc1 | 24000 | 93 | 14000 | 46 |
| COc1ccc(C[C@H](NC(=O)[C@@H](NC(=O)[C@H](Cc2ccc(OC)cc2)NC(=O)c2cccc(Br)n2)C(C)C)B(O)O)cc1 | 27000 | 92 | 14000 | 44 |
| COc1ccc(C[C@H](NC(=O)[C@@H](NC(=O)[C@H](Cc2ccc(OC)cc2)NC(=O)c2cc(C(F)(F)F)ccn2)C(C)C)B(O)O)cc1 | 25000 | 150 | 20000 | 53 |
| COc1ccc(C[C@H](NC(=O)[C@@H](NC(=O)[C@H](Cc2ccc(OC)cc2)NC(=O)c2ccc(C(F)(F)F)cn2)C(C)C)B(O)O)cc1 | 28000 | 110 | 19000 | 47 |
| COc1ccc(C[C@H](NC(=O)[C@@H](NC(=O)[C@H](Cc2ccc(OC)cc2)NC(=O)c2ncccc2O)C(C)C)B(O)O)cc1 | 29000 | 390 | > 40000 | 52 |
| COc1ccc(C[C@H](NC(=O)[C@@H](NC(=O)[C@H](Cc2ccc(OC)cc2)NC(=O)c2cccc(O)n2)C(C)C)B(O)O)cc1 | 26000 | 240 | 21000 | 340 |
| COc1ccc(C[C@H](NC(=O)[C@@H](NC(=O)[C@H](Cc2ccc(OC)cc2)NC(=O)c2ncccc2OC)C(C)C)B(O)O)cc1 | 26000 | 130 | 31000 | 41 |
| COc1ccc(C[C@H](NC(=O)[C@@H](NC(=O)[C@H](Cc2ccc(OC)cc2)NC(=O)c2cc(OC)ccn2)C(C)C)B(O)O)cc1 | 20000 | 87 | 16000 | 13 |
| COc1ccc(C[C@H](NC(=O)[C@@H](NC(=O)[C@H](Cc2ccc(OC)cc2)NC(=O)c2ccc(OC)cn2)C(C)C)B(O)O)cc1 | 21000 | 94 | 14000 | 13 |
| COc1ccc(C[C@H](NC(=O)[C@@H](NC(=O)[C@H](Cc2ccc(OC)cc2)NC(=O)c2cccc(OC)n2)C(C)C)B(O)O)cc1 | 35000 | 59 | 21000 | 51 |
| COc1ccc(C[C@H](NC(=O)[C@@H](NC(=O)[C@H](Cc2ccc(OC)cc2)NC(=O)c2cc([N+](=O)[O-])ccn2)C(C)C)B(O)O)cc1 | 34000 | 190 | 19000 | 48 |
| COc1ccc(C[C@H](NC(=O)[C@@H](NC(=O)[C@H](Cc2ccc(OC)cc2)NC(=O)c2cc(N(C)C)ccn2)C(C)C)B(O)O)cc1 | 21000 | 110 | 15000 | 44 |
| COc1ccc(C[C@H](NC(=O)CNC(=O)[C@H](Cc2ccc(OC)cc2)NC(=O)c2ccccn2)B(O)O)cc1 | 34000 | 260 | > 40000 | 24 |
| COc1ccc(C[C@H](NC(=O)[C@H](C)NC(=O)[C@H](Cc2ccc(OC)cc2)NC(=O)c2ccccn2)B(O)O)cc1 | > 40000 | 110 | > 40000 | 57 |
| COc1ccc(C[C@H](NC(=O)[C@@H](NC(=O)[C@H](Cc2ccc(OC)cc2)NC(=O)Cc2cccc3ccccc23)C(C)C)B(O)O)cc1 | 39000 | 19 | > 40000 | 28 |
| CC(C)C[C@H](NC(=O)[C@H](Cc1ccccc1)NC(=O)c1cnccn1)B(O)O [BORTEZOMIB] | 750 | 39 | > 40000 | 8.8 |
